Measurements from ChEMBL document CHEMBL4257585, “Structure-Activity Relationships of Photoswitchable Diarylethene-Based β-Hairpin Peptides as Membranolytic Antimicrobial and Anticancer Agents” (J Med Chem, 2018).
In brackets after ≈: the same amount, converted by molar mass.

What was measured:
Bacillus subtilis = assay: Antimicrobial activity against Bacillus subtilis DSM 347 after 22 hrs by resazurin dye based spectrophotometry; type: functional; conditions: DSM 347, 22 h
Outline: (§1)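 2-fold broth microdilution in Mueller–Hinton medium; peptide stocks 1024 μg/mL in 50% ethanol. Exponential-phase cultures diluted to OD550 0.2, then 1:100 (B. subtilis) or 1:1000 (E. coli), giving 5 × 10^5 CFU/mL per well. Incubated 22 h, 37 °C, static; then resazurin (0.2 mg/mL solution) added for 2 h at 37 °C, read visually and spectrophotometrically. Tested in both photoforms.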

Escherichia coli = assay: Antimicrobial activity against Escherichia coli DSM 1103 after 22 hrs by resazurin dye based spectrophotometry; type: functional; conditions: DSM 1103, 22 h; outline: as §1
HeLa = assay: Cytotoxicity against human HeLa cells assessed as reduction in cell viability after 24 hrs by MTT assay; type: functional, cell-based
Outline: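 HeLa cells seeded at about 5 × 10^4 cells/mL in DMEM with 10% FBS, 2 mM glutamine, gentamicin; 24 h adaptation (37 °C, 5% CO2), then 24 h peptide exposure. MTT 4 h, formazan in DMSO read at 570 nm. 2-fold series 256–0.5 (open) or 512–1 μg/mL (closed), four repetitions; IC50 extrapolated from killing curves. Closed form handled in dim light.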

[1] = Hemolytic activity against human RBC assessed as hemolysis after 30 mins by colorimetric method; type: ADME, cell-based, Erythrocyte; conditions: human red blood cells (erythrocytes)
Outline: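 Human erythrocytes washed twice in isotonic 172 mM Tris-HCl, pH 7.6; peptides dissolved in DMSO, diluted in buffer, two independent 10-step 2-fold series from 256 or 192 μg/mL. HC50 extrapolated as 50% hemolysis concentration.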

[2] = Therapeutic index, ratio of HC50 for human RBC to MIC for Escherichia coli DSM 1103; type: toxicity; conditions: human red blood cells versus Escherichia coli DSM 1103
Outline: (§2)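 Ratio of HC50 (RBC) to HeLa IC50 or to MIC against B. subtilis or E. coli; values measured in mg/mL and recalculated to μM, 2-fold dilution without curve fitting, accuracy within a factor of 2.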

[3] = Therapeutic index, ratio of HC50 for human RBC to MIC for Bacillus subtilis DSM 347; type: toxicity; conditions: human red blood cells versus Bacillus subtilis DSM 347; outline: as §2
[4] = Selective ratio of HC50 for human RBC to IC50 for human HeLa cells; type: toxicity; conditions: human red blood cells versus HeLa cells; outline: as §2
HepG2 = assay: Cytotoxicity against human HepG2 cells assessed as reduction in cell viability after 24 hrs by MTT assay; type: functional, cell-based; conditions: HepG2, 24 h
Outline: (§3)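 Cells were grown in DMEM with 10% FBS, 2 mM L-glutamine and 40 μg/mL gentamicin, seeded at about 5 × 10^4 cells/mL, and allowed 24 h adaptation (37 °C, 5% CO2). Peptides were then added for 24 h as 2-fold dilutions (open 256–0.5, closed 512–1 μg/mL), closed form handled under dim light. MTT was given for 4 h, formazan dissolved in DMSO and read at 570 nm. Four repetitions; IC50 extrapolated from viability curves.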

MCF7 = assay: Cytotoxicity against human MCF7 cells assessed as reduction in cell viability after 24 hrs by MTT assay; type: functional, cell-based; conditions: MCF7, 24 h; outline: as §3
MIA PaCa-2 = assay: Cytotoxicity against human MIAPaCa2 cells assessed as reduction in cell viability after 24 hrs by MTT assay; type: functional, cell-based; conditions: MIA PaCa-2, 24 h; outline: as §3
[5] = Cytotoxicity against human MOR cells assessed as reduction in cell viability after 24 hrs by MTT assay; type: functional, cell-based; outline: as §3
[6] = Cytotoxicity against human doxorubicin-resistant MOR cells assessed as reduction in cell viability after 24 hrs by MTT assay; type: functional, cell-based; outline: as §3

SMILES	MIC (Bacillus subtilis)	MIC (Escherichia coli)	IC50 (HeLa)	HC50 at 0.5 h [1]	selectivity ratio [2]	selectivity ratio [3]	selectivity ratio [4]	IC50 (HepG2)	IC50 (MCF7)	IC50 (MIA PaCa-2)	IC50 [5]	IC50 [6]
CC(C)C[C@@H]1NC(=O)[C@H](CCCCN)NC(=O)[C@H](C(C)C)NC(=O)[C@@H]2CCCN2C(=O)[C@@H](Cc2ccccc2)NC(=O)[C@H](CC(C)C)NC(=O)[C@H](CCCCN)NC(=O)[C@H](C(C)C)NC(=O)[C@H](CCCCN)NC(=O)C2=CC3=C4CCCC4=C4C=C(S[C@]4(C)[C@@]3(C)S2)C(=O)[C@H]2CCCN2C(=O)[C@H](CCCCN)NC1=O	21 µM (≈ 32.9 µg/mL)	164 µM (≈ 257 µg/mL)	82 µM	65 µM	0.4	3.1	0.8	–	–	–	–	–
Cc1sc2cc1C1=C(CCC1)c1cc(sc1C)C(=O)[C@H]1CCCN1C(=O)[C@H](CCCCN)NC(=O)[C@H](CC(C)C)NC(=O)[C@H](CCCCN)NC(=O)[C@H](C(C)C)NC(=O)[C@@H]1CCCN1C(=O)[C@@H](Cc1ccccc1)NC(=O)[C@H](CC(C)C)NC(=O)[C@H](CCCCN)NC(=O)[C@H](C(C)C)NC(=O)[C@H](CCCCN)NC2=O	1 µM (≈ 1.57 µg/mL)	21 µM (≈ 32.9 µg/mL)	41 µM	4 µM	0.2	4	0.1	–	–	–	–	–
CC(C)[C@@H]1NC(=O)C2=CC3=C4CCCC4=C4C=C(S[C@]4(C)[C@@]3(C)S2)C(=O)[C@H]2CCCN2C(=O)[C@H](C(C)C)NC(=O)[C@H](CCCN)NC(=O)[C@H]([C@H](O)C(C)C)NC(=O)[C@@H]2CCCN2C(=O)[C@@H](Cc2ccccc2)NC(=O)[C@H](C(C)C)NC(=O)[C@H](CCCN)NC1=O	9 µM (≈ 11.5 µg/mL)	100 µM (≈ 128 µg/mL)	150 µM	200 µM	2	21.3	1.3	100 µM	150 µM	150 µM	150 µM	100 µM
Cc1sc2cc1C1=C(CCC1)c1cc(sc1C)C(=O)[C@H]1CCCN1C(=O)[C@H](C(C)C)NC(=O)[C@H](CCCCN)NC(=O)[C@H](CC(C)C)NC(=O)[C@H](CCCCN)NC(=O)[C@@H]1CCCN1C(=O)[C@@H](Cc1ccccc1)NC(=O)[C@H](CCCCN)NC(=O)[C@H](C(C)C)NC(=O)[C@H](CCCCN)NC(=O)[C@H](CC(C)C)NC2=O	2 µM (≈ 3.13 µg/mL)	41 µM (≈ 64.2 µg/mL)	41 µM	82 µM	2	41	2	–	–	–	–	–
Cc1sc2cc1C1=C(CCC1)c1cc(sc1C)C(=O)[C@H]1CCCN1C(=O)[C@H](C(C)C)NC(=O)[C@H](CCCN)NC(=O)[C@H]([C@H](O)C(C)C)NC(=O)[C@@H]1CCCN1C(=O)[C@@H](Cc1ccccc1)NC(=O)[C@H](C(C)C)NC(=O)[C@H](CCCN)NC(=O)[C@H](C(C)C)NC2=O	3 µM (≈ 3.85 µg/mL)	50 µM (≈ 64.1 µg/mL)	9 µM	20 µM	0.4	6.7	2.2	5 µM	6 µM	6 µM	5 µM	5 µM
